Measurements as given in ChEMBL document CHEMBL1141626, “Thiosemicarbazones active against Clostridium difficile” (2008).
Converted amounts (≈) assume the structure as drawn. The source made the active and inactive calls. The calls are words filed in the database; no cut-off is given here.

Key:
[1] = tested on: Clostridioides difficile; assay: Antimicrobial activity against Clostridium difficile NCTC 11204 after 48 hrs; type: functional; conditions: NCTC 11204, 48 h
How it was run: (§1)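 Anaerobes incubated in an anaerobic cabinet for broth MIC determination. Drug-free incubations of the same organisms served as controls. Value is the minimum inhibitory concentration.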

[2] = tested on: Clostridioides difficile; assay: Antimicrobial activity against Clostridium difficile O27 after 48 hrs; type: functional; how it was run: as §1
[3] = tested on: Clostridioides difficile; assay: Antimicrobial activity against Clostridium difficile Z162 after 48 hrs; type: functional; how it was run: as §1
[4] = tested on: Clostridioides difficile; assay: Antimicrobial activity against Clostridium difficile Z229 after 48 hrs; type: functional; how it was run: as §1
[5] = tested on: Staphylococcus epidermidis; assay: Antimicrobial activity against Staphylococcus epidermidis NCTC 11047 after 24 hrs; type: functional; conditions: NCTC 11047, 24 h
How it was run: (§2)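 MIC by dilution in nutrient broth. Anaerobic organisms were incubated in an anaerobic cabinet. Controls were the same organisms incubated without test compound.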

[6] = tested on: Staphylococcus epidermidis; assay: Antimicrobial activity against Staphylococcus epidermidis 9 after 24 hrs; type: functional; how it was run: as §2
[7] = tested on: Staphylococcus epidermidis; assay: Antimicrobial activity against Staphylococcus epidermidis 4 after 24 hrs; type: functional; how it was run: as §2
[8] = tested on: Staphylococcus aureus; assay: Antimicrobial activity against Staphylococcus aureus ATCC 6538 after 24 hrs; type: functional; conditions: ATCC 6538, 24 h; how it was run: as §2
[9] = tested on: Staphylococcus aureus; assay: Antimicrobial activity against Staphylococcus aureus H1 after 24 hrs; type: functional; how it was run: as §2
[10] = tested on: Staphylococcus aureus; assay: Antimicrobial activity against Staphylococcus aureus K1 after 24 hrs; type: functional; how it was run: as §2
[11] = tested on: Staphylococcus aureus; assay: Antimicrobial activity against methicillin-resistant Staphylococcus aureus A1 after 24 hrs; type: functional; how it was run: as §2
[12] = tested on: Staphylococcus aureus; assay: Antimicrobial activity against methicillin-resistant Staphylococcus aureus C3 after 24 hrs; type: functional; how it was run: as §2
[13] = tested on: Staphylococcus aureus; assay: Antimicrobial activity against methicillin-resistant Staphylococcus aureus E1 after 24 hrs; type: functional; how it was run: as §2
[14] = tested on: Cutibacterium acnes; assay: Antimicrobial activity against Propionibacterium acnes NCTC 737 after 48 hrs; type: functional; conditions: NCTC 737, 48 h; how it was run: as §2
[15] = tested on: Cutibacterium acnes; assay: Antimicrobial activity against Propionibacterium acnes B5 after 48 hrs; type: functional; how it was run: as §1
[16] = tested on: Cutibacterium acnes; assay: Antimicrobial activity against Propionibacterium acnes C3 after 48 hrs; type: functional; how it was run: as §2
[17] = tested on: Cutibacterium acnes; assay: Antimicrobial activity against Propionibacterium acnes C5 after 48 hrs; type: functional; how it was run: as §2
[18] = tested on: Bacillus subtilis; assay: Antimicrobial activity against Bacillus subtilis; type: functional, organism-based
[19] = tested on: Streptococcus pyogenes; assay: Antimicrobial activity against Streptococcus pyogenes; type: functional, organism-based
[20] = tested on: Staphylococcus aureus; assay: Antimicrobial activity against Micrococcus pyogenes; type: functional, organism-based
[21] = tested on: Escherichia coli; assay: Antimicrobial activity against Escherichia coli; type: functional, organism-based
[22] = tested on: Trichophyton mentagrophytes; assay: Antimicrobial activity against Trichophyton mentagrophytes; type: functional, organism-based
[23] = tested on: Candida albicans; assay: Antimicrobial activity against Candida albicans; type: functional, organism-based

Structure (SMILES) | MIC [1] [µg/mL] | MIC [2] [µg/mL] | MIC [3] [µg/mL] | MIC [4] [µg/mL] | MIC [5] [µg/mL] | MIC [6] [µg/mL] | MIC [7] [µg/mL] | MIC [8] [µg/mL] | MIC [9] [µg/mL] | MIC [10] [µg/mL] | MIC [11] [µg/mL] | MIC [12] [µg/mL] | MIC [13] [µg/mL] | MIC [14] [µg/mL] | MIC [15] [µg/mL] | MIC [16] [µg/mL] | MIC [17] [µg/mL] | other results
CC(C)(C)NC(=S)N/N=C/C=C/c1ccco1 | > 256 | 64 (≈ 255 µM) | > 256 | 64 (≈ 255 µM) | > 256 | > 256 | > 256 | > 256 | > 256 | > 256 | > 256 | > 256 | > 256 | 64 (≈ 255 µM) | 64 (≈ 255 µM) | 4 (≈ 15.9 µM) | 1 (≈ 3.98 µM) | 
CNC(=S)N/N=C/C=C/c1ccco1 | > 256 | 64 (≈ 306 µM) | > 256 | 128 (≈ 612 µM) | > 256 | > 256 | 128 (≈ 612 µM) | > 256 | > 256 | > 256 | > 256 | > 256 | > 256 | 32 (≈ 153 µM) | 32 (≈ 153 µM) | 16 (≈ 76.5 µM) | 1 (≈ 4.78 µM) | 
CC(C)NC(=S)N/N=C/C=C/c1ccc([N+](=O)[O-])o1 | > 256 | 64 (≈ 227 µM) | > 256 | 64 (≈ 227 µM) | 64 (≈ 227 µM) | > 256 | 64 (≈ 227 µM) | > 256 | 256 (≈ 907 µM) | > 256 | > 256 | > 256 | > 256 | 32 (≈ 113 µM) | 32 (≈ 113 µM) | 32 (≈ 113 µM) | 64 (≈ 227 µM) | 
CCNC(=S)N/N=C/C=C/c1ccco1 | > 256 | 64 (≈ 287 µM) | > 256 | 64 (≈ 287 µM) | > 256 | > 256 | > 256 | > 256 | > 256 | > 256 | > 256 | > 256 | > 256 | 16 (≈ 71.7 µM) | > 256 | 32 (≈ 143 µM) | 32 (≈ 143 µM) | 
CC(C)(C)NC(=S)N/N=C/c1ccc([N+](=O)[O-])o1 | 128 (≈ 474 µM) | > 256 | 128 (≈ 474 µM) | 16 (≈ 59.2 µM) | 128 (≈ 474 µM) | > 256 | > 256 | 64 (≈ 237 µM) | > 256 | 64 (≈ 237 µM) | > 256 | > 256 | > 256 | 64 (≈ 237 µM) | 32 (≈ 118 µM) | 16 (≈ 59.2 µM) | 16 (≈ 59.2 µM) | 
CNC(=S)N/N=C/C=C/c1ccc([N+](=O)[O-])o1 | 64 (≈ 252 µM) | 32 (≈ 126 µM) | 32 (≈ 126 µM) | 16 (≈ 62.9 µM) | 32 (≈ 126 µM) | 64 (≈ 252 µM) | 32 (≈ 126 µM) | 32 (≈ 126 µM) | 16 (≈ 62.9 µM) | > 256 | 64 (≈ 252 µM) | 64 (≈ 252 µM) | 64 (≈ 252 µM) | 16 (≈ 62.9 µM) | 1 (≈ 3.93 µM) | 1 (≈ 3.93 µM) | 64 (≈ 252 µM) | 
CC(C)NC(=S)N/N=C/C=C/c1ccco1 | > 256 | 64 (≈ 270 µM) | > 256 | 128 (≈ 539 µM) | > 256 | > 256 | > 256 | > 256 | > 256 | > 256 | > 256 | > 256 | > 256 | 32 (≈ 135 µM) | > 256 | 1 (≈ 4.21 µM) | 64 (≈ 270 µM) | 
CC(C)(C)NC(=S)N/N=C/C=C/c1ccc([N+](=O)[O-])o1 | > 256 | 64 (≈ 216 µM) | 128 (≈ 432 µM) | 64 (≈ 216 µM) | > 256 | > 256 | > 256 | > 256 | 64 (≈ 216 µM) | 32 (≈ 108 µM) | > 256 | > 256 | > 256 | 16 (≈ 54 µM) | 32 (≈ 108 µM) | 8 (≈ 27 µM) | 16 (≈ 54 µM) | 
CCNC(=S)N/N=C/c1ccc([N+](=O)[O-])o1 | 64 (≈ 264 µM) | 64 (≈ 264 µM) | 128 (≈ 528 µM) | 8 (≈ 33 µM) | 32 (≈ 132 µM) | 64 (≈ 264 µM) | 32 (≈ 132 µM) | 32 (≈ 132 µM) | 16 (≈ 66 µM) | 64 (≈ 264 µM) | 64 (≈ 264 µM) | 64 (≈ 264 µM) | 64 (≈ 264 µM) | 16 (≈ 66 µM) | 32 (≈ 132 µM) | 2 (≈ 8.26 µM) | 32 (≈ 132 µM) | Activity [18]: Active; Activity [19]: Active; Activity [20]: Active; Activity [21]: Active; Activity [22]: Active; Activity [23]: Active
CC(C)NC(=S)N/N=C/c1ccc([N+](=O)[O-])o1 | > 256 | 64 (≈ 250 µM) | > 256 | 128 (≈ 499 µM) | 64 (≈ 250 µM) | > 256 | > 256 | 64 (≈ 250 µM) | 128 (≈ 499 µM) | > 256 | > 256 | > 256 | > 256 | 64 (≈ 250 µM) | > 256 | 32 (≈ 125 µM) | 64 (≈ 250 µM) | 
CN[C@H](CC(C)C)C(=O)N[C@H]1C(=O)N[C@@H](CC(N)=O)C(=O)N[C@H]2C(=O)N[C@H]3C(=O)N[C@H](C(=O)N[C@H](C(=O)O)c4cc(O)cc(O)c4-c4cc3ccc4O)[C@H](O)c3ccc(c(Cl)c3)Oc3cc2cc(c3O[C@@H]2O[C@H](CO)[C@@H](O)[C@H](O)[C@H]2O[C@H]2C[C@](C)(N)[C@H](O)[C@H](C)O2)Oc2ccc(cc2Cl)[C@H]1O [VANCOMYCIN] | 0.5 (≈ 0.345 µM) | 0.75 (≈ 0.518 µM) |  |  |  |  |  | 1.5 (≈ 1.04 µM) |  |  |  |  |  | 0.5 (≈ 0.345 µM) |  |  |  | 
CNC(=S)N/N=C/c1ccc([N+](=O)[O-])o1 | > 256 | 64 (≈ 280 µM) | > 256 | 64 (≈ 280 µM) | 16 (≈ 70.1 µM) | 128 (≈ 561 µM) | 32 (≈ 140 µM) | 64 (≈ 280 µM) | 64 (≈ 280 µM) | 128 (≈ 561 µM) | 64 (≈ 280 µM) | > 256 | 64 (≈ 280 µM) | 16 (≈ 70.1 µM) | 64 (≈ 280 µM) | 16 (≈ 70.1 µM) | 64 (≈ 280 µM) | 
